Measured values of several laboratories.
Compare with care: the assays were run in different laboratories.
Effect on: cell growth or viability

SMILES | cell line | method | time | IC50
O=C(O)c1ccc(NCc2ccc(Cl)cc2)cc1 | NCI-H69 | resazurin | 72 h | > 100000 nM
CONC(=O)Cc1c(C)n(-c2nc3c(c(NCc4ccccc4)n2)CCCN3)c2ccccc12 | RPMI-8226 | ATP luminescence | 72 h | 8000 nM
CN1C(=O)CCC(N2C(=O)c3cc4c(cc3C2=O)CN(CCCCCCCC(=O)N2CCC(C(=O)Nc3ncc(SCc5ncc(C(C)(C)C)o5)s3)CC2)C4)C1=O (stereo not drawn) | TC-71 | MTT | 72 h | > 1000 nM
COc1ccc(CNc2ccc(C(=O)O)cc2)cc1OC | NCI-H69 | resazurin | 72 h | > 100000 nM
Cc1cc2c(C(N)=O)cccc2n1-c1nc2c(c(NCc3ccccn3)n1)CCCN2 | RPMI-8226 | ATP luminescence | 72 h | 1400 nM
C=CCn1c(=O)c2cnc(Nc3ccc(N4CCN(C)CC4)cc3)nc2n1-c1ccc2c(n1)[C@@](O)(CC)CC2 | OVCAR-3 | ATP luminescence | 72 h | 295 nM
CC(C)(C)c1cnc(CSc2cnc(NC(=O)C3CCN(C(=O)CCCCCCN4Cc5cc6c(cc5C4)C(=O)N(C4CCC(=O)NC4=O)C6=O)CC3)s2)o1 (stereo not drawn) | TC-71 | MTT | 72 h | 9.58 nM
O=C(O)c1ccc(NCc2ccccc2)cc1 | NCI-H69 | resazurin | 72 h | > 100000 nM
CC(C)(C)c1cnc(CSc2cnc(NC(=O)C3CCN(C(=O)CCCCCCCCCN4Cc5cc6c(cc5C4)C(=O)N(C4CCC(=O)NC4=O)C6=O)CC3)s2)o1 (stereo not drawn) | TC-71 | MTT | 72 h | 71.7 nM
COc1ccc(CNc2ccc(C(=O)O)cc2)cc1 | NCI-H69 | resazurin | 72 h | > 100000 nM
CONC(=O)c1cccc2c1cc(C)n2-c1nc2c(c(NCc3ccccc3)n1)CCCN2 | RPMI-8226 | ATP luminescence | 72 h | 500 nM
CC(C)(C)c1cnc(CSc2cnc(NC(=O)C3CCN(C(=O)CCCCCN4Cc5cc6c(cc5C4)C(=O)N(C4CCC(=O)NC4=O)C6=O)CC3)s2)o1 (stereo not drawn) | TC-71 | MTT | 72 h | 4.71 nM
Cc1cc2c(C(N)=O)cccc2n1-c1nc2c(c(NCc3cccnc3)n1)CCCN2 | RPMI-8226 | ATP luminescence | 72 h | 2000 nM
COc1cccc2c1C(=O)c1c(O)c3c(c(O)c1C2=O)C[C@@](O)(C(=O)CO)C[C@@H]3O[C@H]1C[C@H](N)[C@H](O)[C@H](C)O1 | ACHN | MTT | 24 h | 36100 nM
CC(C)(C)c1cnc(CSc2cnc(NC(=O)C3CCN(C(=O)CCCCCCCN4Cc5cc6c(cc5C4)C(=O)N(C4CCC(=O)NC4=O)C6=O)CC3)s2)o1 (stereo not drawn) | TC-71 | MTT | 72 h | 8.52 nM
Cc1cc2c(C(N)=O)cccc2n1-c1nc2c(c(NCc3ccccc3O)n1)CCCN2 | RPMI-8226 | ATP luminescence | 72 h | 9800 nM
COc1ccc2c(c1)OC1=C(C(=O)CC(C)(C)C1)C2c1c(C(=O)O)[nH]c2ccccc12 (stereo not drawn) | 3T3-L1 | MTT | 72 h | 24.5 µg/mL
CSc1ccc(CNc2ccc(C(=O)O)cc2)cc1 | NCI-H69 | resazurin | 72 h | > 100000 nM
CC(C)(C)c1cnc(CSc2cnc(NC(=O)C3CCN(C(=O)CCOCCCN4Cc5cc6c(cc5C4)C(=O)N(C4CCC(=O)NC4=O)C6=O)CC3)s2)o1 (stereo not drawn) | TC-71 | MTT | 72 h | 16.9 nM
COc1cccc(CNc2ccc(C(=O)O)cc2)c1O | NCI-H69 | resazurin | 72 h | > 100000 nM
Cc1cc2c(C(N)=O)cccc2n1-c1nc2c(c(NCc3ccccc3)n1)CCCN2 | RPMI-8226 | ATP luminescence | 72 h | 900 nM
